In ChEMBL document CHEMBL3120104, “Discovery of the first C-nucleoside HCV polymerase inhibitor (GS-6620) with demonstrated antiviral response in HCV infected patients” (J Med Chem, 2014):
≈ marks a conversion by molar mass, not a printed value.

Legend:
Hepatitis C virus [1] = experiment: Selectivity ratio of EC50 for HCV harboring NS5B RNA dependent RNA polymerase S282T mutant to EC50 for wild-type HCV; assay type: functional, Hepacivirus hominis
[2] = biological target: DNA-directed RNA polymerase, mitochondrial (Homo sapiens) (UniProt O00411); experiment: Inhibition of mitochondrial RNA polymerase (unknown origin) assessed as inhibition of single nucleotide incorporation; details: concentration not given here
Sequence of DNA-directed RNA polymerase, mitochondrial (Homo sapiens) (O00411 whole entry): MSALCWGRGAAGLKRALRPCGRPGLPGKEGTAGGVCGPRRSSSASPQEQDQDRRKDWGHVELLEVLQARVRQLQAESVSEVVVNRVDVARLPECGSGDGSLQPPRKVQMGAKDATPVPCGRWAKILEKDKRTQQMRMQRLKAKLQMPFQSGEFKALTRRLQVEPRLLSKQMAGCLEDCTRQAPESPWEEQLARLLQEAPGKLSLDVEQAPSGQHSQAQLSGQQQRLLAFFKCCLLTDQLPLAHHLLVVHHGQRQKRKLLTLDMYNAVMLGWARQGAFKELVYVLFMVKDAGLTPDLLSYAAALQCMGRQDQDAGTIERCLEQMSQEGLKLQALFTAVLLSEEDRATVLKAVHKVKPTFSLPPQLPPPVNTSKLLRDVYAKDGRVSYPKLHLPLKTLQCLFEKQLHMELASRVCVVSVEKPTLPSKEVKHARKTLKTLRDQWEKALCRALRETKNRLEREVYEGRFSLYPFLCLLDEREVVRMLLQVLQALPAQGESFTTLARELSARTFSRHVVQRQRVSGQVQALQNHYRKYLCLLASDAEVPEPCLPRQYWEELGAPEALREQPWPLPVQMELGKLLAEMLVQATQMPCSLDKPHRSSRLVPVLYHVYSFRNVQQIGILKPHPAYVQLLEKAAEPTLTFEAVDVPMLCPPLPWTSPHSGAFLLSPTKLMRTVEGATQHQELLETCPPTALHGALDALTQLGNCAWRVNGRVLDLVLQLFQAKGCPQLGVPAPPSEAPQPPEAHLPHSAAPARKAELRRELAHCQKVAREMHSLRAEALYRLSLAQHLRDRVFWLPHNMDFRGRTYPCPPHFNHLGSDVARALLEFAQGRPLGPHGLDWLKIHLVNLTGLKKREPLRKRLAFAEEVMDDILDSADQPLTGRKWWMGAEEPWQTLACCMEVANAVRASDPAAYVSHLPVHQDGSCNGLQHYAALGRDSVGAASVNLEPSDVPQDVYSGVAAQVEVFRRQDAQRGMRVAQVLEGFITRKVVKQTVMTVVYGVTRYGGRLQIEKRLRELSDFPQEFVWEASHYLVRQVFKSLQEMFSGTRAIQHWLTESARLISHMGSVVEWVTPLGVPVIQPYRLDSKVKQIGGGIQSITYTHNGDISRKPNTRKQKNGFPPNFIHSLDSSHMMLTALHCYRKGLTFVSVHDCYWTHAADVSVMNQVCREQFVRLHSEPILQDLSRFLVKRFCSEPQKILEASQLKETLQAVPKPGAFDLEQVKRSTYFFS
Procedure, shortened: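 Reactions started with 500 μM (final) natural NTP or NTP analog. Time-point aliquots were quenched in EDTA/formamide, heated to 65 °C, resolved on 20% polyacrylamide/8 M urea gels, and product formation quantified by phosphorimaging.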

[3] = Inhibition of HCV genotype 1b recombinant NS5B RNA dependent RNA polymerase using sshRNA as substrate incubated for 5 mins prior to compound addition measured after 90 mins in presence of [33P]GTP
Hepatitis C virus [4] = experiment: Antiviral activity against HCV genotype 1b infected in human HuH7 cells assessed as inhibition of viral replication after 3 days by luminescence assay; assay type: functional, organism-based, Hepacivirus hominis; details: Huh-7, 72 h
Procedure, shortened: (§1)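 Multiplex replicon assay carrying a renilla luciferase reporter, with stable GT1b, 1a and 2a replicons and chimeric 2b, 3a, 4a, 5a and 6a replicons. 2000 replicon cells/well in medium without Geneticin. Ten-step 1:3 serial dilutions, four replicates, 0.44% DMSO final. Incubated 3 days at 37 °C, 5% CO₂. Luminescence normalised to DMSO wells and to protease-inhibitor (ITMN-191) wells. EC50 from a four-parameter Hill fit.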

Hepatitis C virus [5] = experiment: Antiviral activity against HCV genotype 1 infected in human patient assessed as viral load reduction at 450 mg administered as solution bid relative to baseline control; assay type: functional, Hepacivirus hominis
Procedure, shortened: (§2)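 Randomized, double-blind, placebo-controlled, multiple-dose, dose-escalation trial in treatment-naive patients chronically infected with HCV genotype 1. Cohorts had eight active and two placebo subjects. Doses ran from 50 mg once daily to 900 mg BID, fed or fasted, for 5 days. Read-out was median viral load change (log10 IU/mL) from baseline.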

Hepatitis C virus [6] = experiment: Antiviral activity against HCV genotype 1 infected in human patient assessed as viral load reduction at 900 mg, bid relative to placebo; assay type: functional, Hepacivirus hominis
Hepatitis C virus [7] = experiment: Antiviral activity against HCV genotype 2a; assay type: functional, organism-based, Hepacivirus hominis; details: pooled result: one value given for 8 cell lines, strains, targets or settings; procedure, shortened: as §1
Hepatitis C virus [8] = experiment: Antiviral activity against HCV genotype 1 infected in human patient assessed as viral load reduction at 900 mg administered as tablet formulation bid for 5 days relative to baseline control; assay type: functional, Hepacivirus hominis; procedure, shortened: as §2
Homo sapiens = experiment: Toxicity in human patient infected with HCV genotype 1 administered twice a day for 5 days; assay type: organism-based; details: in vivo, 120 h
Procedure, shortened: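 Randomized, double-blind, placebo-controlled multiple-dose escalation in treatment-naive patients chronically infected with HCV genotype 1. Nine cohorts (8 active, 2 placebo each) received 50 mg once daily up to 900 mg BID, fed or fasted, for 5 days. Safety, tolerability and viral load were assessed.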

[9] = Metabolic stability in serum (unknown origin); assay type: ADME
[10] = Cytotoxicity against human HuH7 cells after 3 days by fluorescence assay; assay type: cell-based; details: Huh-7 cells
Procedure, shortened: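 Huh-7 HCV replicon cells were seeded at 2000 cells/well in medium without Geneticin. Compounds were added as ten-point 1:3 DMSO dilutions in quadruplicate (final DMSO 0.44%), with […] as the 100% cytotoxicity control. After 3 days at 37 °C, cells were washed and given 400 nM calcein AM for 30 min at RT, and fluorescence read at ex 490/em 520 nm. Signal was normalized to DMSO and puromycin wells, and CC50 taken from a four-parameter Hill fit.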

[11] = Permeability across apical to basolateral side in human Caco2 cells at 10 uM after 1 to 2 hrs by LC/MS/MS analysis; assay type: ADME, cell-based; details: Caco-2, read-out: permeability
Procedure, shortened: (§3)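 Caco-2 monolayers were grown at least 21 days, and membrane integrity was checked by TEER after buffer equilibration. Test compound was dosed at 10 μM on the apical or basolateral side, in duplicate wells. Receiver samples at 1 and 2 h were precipitated with acetonitrile plus internal standard and run by LC/MS/MS.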

[12] = Metabolic stability in human liver S9 fraction assessed as extraction at 2 uM after 90 mins by LC/MS/MS analysis; assay type: ADME, subcellular; details: read-out: Stability
Procedure, shortened: (§4)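 Compound at 2 μM was incubated with human intestinal or hepatic S9 fraction plus NADPH and UDPGA for 90 min at 37 °C. Time-point samples were quenched in aqueous acetonitrile/methanol with internal standard and analysed by LC/MS/MS. Half-life came from an exponential first-order fit, and hepatic extraction was predicted from half-life using the well-stirred model.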

Syrian golden hamster [13] = experiment: Cmax in golden syrian hamster assessed as liver triphosphate level at 5 mg/kg, po by LC/MS/MS analysis; assay type: ADME, organism-based, Mesocricetus auratus; design: dose 5 mg/kg, route oral; details: in vivo
Procedure, shortened: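 Groups of 12 Golden Syrian hamsters were dosed orally at 5 mg-equiv/kg. Vehicle was EtOH/PEG400/water buffered with 50 mM pH 4 citrate at 2.5 mg-equiv/mL. Liver was homogenized in four volumes of ice-cold 0.1% KOH/67 mM EDTA in 70% MeOH containing 0.25 μM Cl-ATP, then centrifuged, dried and reconstituted in 1 mM ammonium phosphate pH 7.0. Triphosphate was measured by LC/MS/MS, with endogenous ATP checked for sample stability.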

[14] = AUC (0 to infinity) in jagular vein cannulated beagle dog at 0.5 mg/kg, iv by LC/MS/MS analysis; assay type: ADME, organism-based, Canis lupus familiaris; design: time infinity, dose 0.5 mg/kg, route intravenous; details: plasma
Procedure, shortened: (§5)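 Naive male beagle dogs got a single intravenous infusion of 0.5 mg/kg in EtOH/PEG 400/water 5/20/75, adjusted to pH 4 with HCl. EDTA-K3 blood was collected over 24 h and plasma isolated. Plasma was precipitated with acetonitrile to a final 60%, filtered, dried, reconstituted in 20% acetonitrile and analysed.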

[15] = Aqueous solubility of the compound in phosphate buffer at pH 7 by reverse-phase UPLC-UV method; assay type: physicochemical
Procedure, shortened: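 Excess solid was suspended in pH 7 phosphate buffer at ambient temperature, sonicated, then stirred for at least 2 h. After centrifugation, the supernatant was quantified by reverse-phase UPLC-UV.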

[16] = Lipophilicity, log D of the compound by HPLC/UV method; assay type: physicochemical
Procedure, shortened: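 A 10 mM DMSO stock was diluted 1:100 into 1:1 acetonitrile/water, shaken 30 min, and analysed by HPLC/UV on a C18 column with 20 mM ammonium acetate/acetonitrile mobile phase.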

Syrian golden hamster [17] = experiment: Cmax in golden syrian hamster assessed as liver triphosphate level at 1 mg/kg, iv by LC/MS/MS analysis; assay type: ADME, organism-based, Mesocricetus auratus; design: dose 1 mg/kg, route intravenous; details: in vivo
Procedure, shortened: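 Golden Syrian hamsters in groups of 12, dosed iv at 1 mg-equiv/kg in EtOH/PEG400/water adjusted to pH 4 with HCl (0.5 mg-equiv/mL). Liver homogenised in ice-cold 70% MeOH with 0.1% KOH, 67 mM EDTA and 0.25 μM Cl-ATP internal standard, then centrifuged, dried and reconstituted. Triphosphate measured by LC/MS/MS; endogenous ATP checked for sample stability.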

[18] = Permeability across basolateral to apical side in human Caco2 cells at 10 uM after 1 to 2 hrs by LC/MS/MS analysis; assay type: ADME, cell-based; details: Caco-2, read-out: permeability; procedure, shortened: as §3
Huh-7 = experiment: Prodrug coversion in human HuH7 cells assessed as triphosphate formation at 10 uM after 24 hrs by liquid chromatography coupled with mass spectrometry; assay type: ADME, cell-based; details: huh-7, 24 h
Procedure, shortened: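 Huh-7 cells carrying the GT1b replicon, grown to confluency in 12-well plates (0.88 × 10⁶ cells/well). Exposed 24 h to 10 μM compound, then washed with ice-cold saline and extracted overnight in frozen 70% methanol. Dried extract resuspended in 1 mM ammonium phosphate pH 8.5. Triphosphate quantified by LC/triple-quadrupole MS.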

[19] = Oral absorption in beagle dog at 5 mg/kg, po by LC/MS/MS analysis; assay type: ADME, organism-based, Canis lupus familiaris; design: dose 5 mg/kg, route oral; details: in vivo
Procedure, shortened: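 Naive male beagle dogs were dosed once, orally at 5 mg/kg in EtOH/PEG 400/50 mM citrate buffer pH 4 (5/40/55), or intravenously at 0.5 mg/kg for reference. Plasma was sampled over 24 h and processed by acetonitrile precipitation. Bioavailability %F = AUC_po × Dose_iv / (AUC_iv × Dose_po).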

[20] = AUC (0 to infinity) in portal vein cannulated beagle dog at 0.5 mg/kg, iv by LC/MS/MS analysis; assay type: ADME, organism-based, Canis lupus familiaris; design: time infinity, dose 0.5 mg/kg, route intravenous; details: plasma; procedure, shortened: as §5
[21] = Oral bioavailability in golden syrian hamster at 5 mg/kg; assay type: ADME, organism-based, Mesocricetus auratus; details: in vivo
[22] = Half life in human intestinal S9 fraction at 2 uM by LC/MS/MS analysis; assay type: ADME, Intestine; procedure, shortened: as §4
[23] = Efflux ratio of apparent permeability across human Caco2 cells at 100 uM; assay type: ADME, cell-based; details: Caco-2
Procedure, shortened: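 Caco-2 monolayers grown to confluence for at least 21 days; membrane integrity checked by TEER after equilibration in transport buffer. Compound added to apical or basolateral side (duplicate wells) to give forward and reverse permeability. Receiver samples taken at 1 and 2 h, acetonitrile-precipitated, and quantified by LC/MS/MS. Papp calculated from receiver slope, volume and monolayer area. Recovery also measured.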

[24] = Toxicity in dog after 7 days; assay type: organism-based, Canis lupus familiaris; details: in vivo
Procedure, shortened: (§6)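 Nonclinical 7-day toxicology study with daily dosing up to 300 mg/(kg day) in rats and up to 75 mg/(kg day) in dogs; NOAEL set from test-article related findings.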

[25] = Toxicity in rat after 7 days; assay type: organism-based; details: in vivo; procedure, shortened: as §6

C[C@@]1(O)[C@H](O)[C@@H](CO)O[C@H]1n1ccc2c(N)ncnc21 [BETA-2'-C-METHYL-7-DEAZA-ADENOSINE]
Ratio EC50 (Hepatitis C virus [1]): >95

C[C@@]1(c2ccc3c(N)ncnn23)O[C@H](CO)[C@@H](O)[C@@]1(C)O
inhibition [2]: 0.08% | IC50 [3]: 55 µM | EC50 (Hepatitis C virus [4]): > 89 µM

CC(C)OC(=O)[C@H](C)N[P@](=O)(OC[C@H]1O[C@@](C#N)(c2ccc3c(N)ncnn23)[C@](C)(O)[C@@H]1OC(=O)C(C)C)Oc1ccccc1 [GS-6620]
Activity (Hepatitis C virus [5]): 1.63 log10IU/ml | Activity (Hepatitis C virus [6]): 1.14 log10IU/ml | EC50 (Hepatitis C virus [7]): 0.068 µM | Activity (Hepatitis C virus [8]): 1.73 log10IU/ml | MTD (Homo sapiens): 900 mg | Stability [9]: Stable

CC(C)OC(=O)[C@H](C)NP(=O)(OC[C@H]1O[C@@](C#N)(c2ccc3c(N)ncnn23)[C@](C)(O)[C@@H]1O)Oc1ccccc1 (some centres not stated)
CC50 at 72 h [10]: > 89 µM | Papp A→B at 10 µM [11]: 0.16 ×10⁻⁶ cm/s | hepatic extraction ratio at 1.5 h, 2 µM [12]: 0.9 | Cmax (Syrian golden hamster [13]): 0.53 µM | AUC(0-inf) [14]: 0.16 µM·h | solubility [15]: 306 µg/mL (≈ 533 µM) | logD [16]: 1.8 | Cmax (Syrian golden hamster [17]): 5.65 µM | Papp B→A at 10 µM [18]: 8.92 ×10⁻⁶ cm/s | EC50 (Hepatitis C virus [4]): 1.05 µM | Drug metabolism (Huh-7): 20 µM | Fa [19]: 10% | AUC(0-inf) [20]: 0.99 µM·h | Stability [9]: Stable | bioavailability [21]: 1.9% | half-life at 2 µM [22]: > 10.2 h

CC(C)OC(=O)[C@H](C)NP(=O)(OC[C@H]1O[C@@](C#N)(c2ccc3c(N)ncnn23)[C@](C)(O)[C@@H]1OC(=O)C(C)C)Oc1ccccc1 (some centres not stated)
CC50 at 72 h [10]: 47 µM | Cmax (Syrian golden hamster [13]): 3.67 µM | efflux ratio at 100 µM [23]: < 2 | NOAEL at 168 h [24]: > 75 mg/kg/day | logD [16]: 2.9 | Ratio EC50 (Hepatitis C virus [1]): >95 | Cmax (Syrian golden hamster [17]): 4.5 µM | NOAEL at 168 h [25]: > 300 mg/kg/day | EC50 (Hepatitis C virus [4]): 0.61 µM | Fa [19]: 88% | Stability [9]: Stable
